Assay results as given in ChEMBL document CHEMBL4706681, “New 2-Pyrazoline and Hydrazone Derivatives as Potent and Selective Monoamine Oxidase A Inhibitors” (J Med Chem, 2021).
Calls of active or inactive are those of the source. No cut-off for these calls is given here.

What was measured:
[1] = test system: Mus musculus; experiment: Antidepressant-like activity in CD1 mouse assessed as maximum efficacy at 20 mg/kg, po administered as subchronic dose gavage for 7 days and measured 1 h post last dose by Porsolt-forced swim test; format: functional, organism-based; conditions: time 7.0 day
Summary of the method: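 Male albino CD-1 mice (20–25 g), 12 h light/dark, food and water ad libitum. Dosed by oral gavage once daily for 7 days in 200 μL 0.5% CMC; vehicle-only controls. […] Forced swim test run 1 h after the last dose. Immobility scored every 60 s over 6 min; n = 8–12.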

[2] = Ex vivo inhibition of MAOA in CD1 mouse brain homogenates assessed as 5-HT levels at 30 mg/kg, po administered as single acute dose via gavage and measured after 1 hr by ELISA kit method (reference value: 0.80 +/- 0.006 ug/g); format: functional
[3] = Ex vivo inhibition of MAOA in CD1 mouse brain homogenates assessed as dopamine levels at 30 mg/kg, po administered as single acute dose via gavage and measured after 1 hr by ELISA kit method (reference value: 7.08 +/- 0.58 ug/g); format: functional
[4] = Effect on locomotor activity in CD1 mouse assessed as total distance traveled at 20 mg/kg, po administered via gavage for 7 days by open field test; format: ADME, organism-based; conditions: in vivo, 168 h, time 7 day
Summary of the method: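 Each mouse placed in the centre of a 50 × 50 × 30 cm black box and video-tracked; total distance travelled over 5 min; n = 8–10.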

[5] = Ex vivo inhibition of MAOA in CD1 mouse brain homogenates assessed as inhibition of dopamine deamination by measuring DOPAC metabolite levels at 20 mg/kg, po administered as single acute dose via gavage and measured after 1 hr by HPLC analysis (reference value: 1.22 +/- 0.2 ug/g); format: functional

Compound	Activity [1]	Activity [2]	Activity [3]	Activity [4]	Activity [5]
COc1ccc(C2=NN(C(=O)Cn3c(=O)oc4ccc(C)cc43)C(c3cccc(OC)c3OC)C2)cc1 (stereo not given)	inactive	1.1 µg/g	7.13 µg/g		
O=C(NCCN1CCOCC1)c1ccc(Cl)cc1 [MOCLOBEMIDE]				Non-Toxic	1.24 µg/g
